{"source": "paper PMC6857568", "about": "(Molecular Biology of the Cell, 2019)", "key": {"[1]": {"system": "taxol-stabilized Atto647N-labeled microtubules", "assay": "Microtubule-binding by TIRF microscopy on taxol-stabilized microtubules", "parameters": "species or system pig"}, "[2]": {"system": "subtilisin-treated GMP-CPP/taxol double-stabilized microtubules", "assay": "Binding to subtilisin-treated", "parameters": "species or system pig", "conditions": "C-termini removed", "outline": "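GMP-CPP microtubules were digested with 200 µg/ml subtilisin A in BRB80 plus 10 µM taxol for 1 h at 30°C, then stopped with 10 mM PMSF. Digestion was checked by SDS-PAGE. Brightly labeled (1:4) digested and dimly labeled (1:20) undigested microtubules shared one channel. Peptide binding was imaged by TIRF at 25°C in the stabilized-microtubule buffer.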"}, "[3]": {"system": "taxol-stabilized ATTO 647N-labeled microtubules", "assay": "Single-molecule diffusion and track-switching on the microtubule lattice", "assay_type": "binding, pig", "outline": "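Peptide at 1 nM was imaged on taxol microtubules at 25°C in BRB80. Recordings were 5-min continuous streams at 100-ms exposure (532 nm). Single molecules were tracked automatically (minimum 5 frames, maximum 3-frame break) and checked against kymographs. D came from MSD linear regression and from a covariance-based estimator weighted by trajectory length.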"}, "[4]": {"system": "dynamic Alexa 647–labeled microtubules", "assay": "Tracking of microtubule ends on dynamic microtubules", "assay_type": "biochemical, pig", "outline": "(§1)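 Dynamic assay: biotinylated GMP-CPP pig tubulin seeds were bound to anti-biotin antibody, then given 14 µM Alexa 647 tubulin with 1 mM GTP, methylcellulose, casein and oxygen scavenger in PIPES pH 6.8. Peptide was present at the stated concentrations, at 35°C for up to 30 min. Dual-color time-lapse was one frame per 3 s; kymographs were analyzed manually.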"}, "[5]": {"system": "dynamic Alexa 647–labeled microtubules", "assay": "Microtubule dynamics", "assay_type": "biochemical, pig", "conditions": "vs MOCK"}, "[6]": {"system": "Alexa 647–labeled tubulin", "assay": "Spontaneous microtubule nucleation assay", "assay_type": "biochemical, pig", "conditions": "100 nM, 5 min, 35°C; for microtubules nucleated de novo: ± SD, MOCK 0.6 ± 0.4"}, "[7]": {"system": "depolymerizing microtubule plus ends / intersecting microtubules", "assay": "Outcome of depolymerizing plus end crossing an intersecting microtubule", "assay_type": "biochemical, pig", "conditions": "for pulling events (in words): 50 or 100 nM (starPEG-(KA7)4-TAMRA); for pick-up of tubulin aggregates tracking depolymerizing plus ends: dynamic microtubule assay", "outline": "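Peptide was present in the dynamic-seed assay (14 µM Alexa 647 tubulin, GTP, 35°C). Dual-color time-lapse ran at one frame per 3 s. Peptide intensity at a crossing was the background-corrected integrated intensity of a five-pixel circle, taken in the frame where the depolymerizing plus end crossed the intersecting microtubule. Multiple-peak Gaussian fitting was used.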"}, "[8]": {"system": "depolymerizing microtubule plus ends / intersecting microtubules", "assay": "Bending forces of pulled microtubules during pulling events", "assay_type": "biochemical, pig", "conditions": "beam equation, deflection angle ≤30°, corrected force, mean ± SD, N = 11"}, "[9]": {"system": "dynamic Alexa 647–labeled microtubules", "assay": "Bundling of dynamic microtubules", "assay_type": "biochemical, pig", "conditions": "50 or 100 nM starPEG-(KA7)4-TAMRA; 50 nM starPEG-(DA7)4-TAMRA; 35°C", "outline": "as §1"}, "[10]": {"system": "overlaps of taxol-stabilized microtubules", "assay": "Accumulation in overlaps of taxol-stabilized microtubules", "assay_type": "binding, pig"}, "[11]": {"system": "rat kinesin-1 (rKin430-GFP)", "assay": "Kinesin-1 stepping", "assay_type": "biochemical", "conditions": "5 and 25 nM", "outline": "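GFP-tagged truncated rat kinesin-1 (1–430) ran on antibody-bound taxol microtubules with 1 mM ATP and peptide, at 25°C. Movies were 5 min at 100-ms exposure (488 nm), with a peptide snapshot beforehand. Landing rate, velocity, dwell time and run length were scored manually from kymographs. Gaussian and log-normal fits were applied; half-maxima of cumulative plots were reported.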"}, "[12]": {"molecular_target": "Atto647N-labeled microtubules of pig brain tubulin (pig) (UniProt Q2XVP4)", "assay": "TIRF microscopy binding assay"}, "[13]": {"conditions": "average, n = 19 tracking events, 35°C"}}, "data": [{"substance": "starPEG-(KA7)4-TAMRA", "values": [{"measurement": "saturation of microtubule binding", "setting": "[1]; taxol-stabilized microtubules, BRB80, 25°C", "result": "~200", "unit": "nM"}, {"measurement": "effect of subtilisin protease treatment on microtubule binding", "setting": "[2]", "result": "completely abolishes microtubule binding"}, {"measurement": "diffusion coefficient (overall)", "setting": "[3]; 25°C, BRB80", "result": "~0.3", "unit": "µm^2s^–1"}, {"measurement": "diffusion coefficient D (MSD)", "setting": "[3]; mean square displacement, linear regression, mean ± SEM, N = 998, 1 nM, 25°C, BRB80", "result": "0.33 ± 0.04", "unit": "µm^2s^–1"}, {"measurement": "track-switching at microtubule intersections", "setting": "[3]; single molecules, taxol-stabilized microtubules", "result": "able to switch their microtubule track at microtubule–microtubule intersections"}, {"measurement": "tracking of growing microtubule plus end", "setting": "[4]; after rescue event", "result": "unable to track the growing microtubule plus end"}, {"measurement": "microtubule shortening during tracked depolymerization events", "setting": "[4]; [13]", "result": "~60", "unit": "%"}, {"measurement": "microtubule-bound intensity lost during one depolymerization event", "setting": "[4]; [13]", "result": "~30", "unit": "%"}, {"measurement": "minus-end tracking", "setting": "[4]; dynamic microtubules", "result": "could not observe any minus-end-tracking event"}, {"measurement": "concentration on remaining microtubule lattice by end-tracking", "setting": "[4]; normalized intensity / normalized length", "result": "about twofold"}, {"measurement": "effect on rescue frequency (in words)", "setting": "[5]; 50 and 100 nM", "result": "100 nM but not 50 nM starPEG-(KA7)4-TAMRA significantly reduces the rescue frequency"}, {"measurement": "effect on growth velocity (in words)", "setting": "[5]; 50 or 100 nM", "result": "increases the growth velocity significantly"}, {"measurement": "microtubule nucleation (in words)", "setting": "[6]", "result": "robust nucleation is evident"}, {"measurement": "microtubules nucleated de novo", "setting": "[6]", "result": "9 ± 2.5 MT per minute and field of view"}, {"measurement": "pulling events (in words)", "setting": "[7]", "result": "frequent pulling events"}, {"measurement": "pick-up of tubulin aggregates tracking depolymerizing plus ends", "setting": "[7]", "result": "eventually picked up surface-associated tubulin aggregates that started to diffuse along the microtubule lattice and tracked depolymerizing plus ends"}, {"measurement": "bending force during pulling events (mean)", "setting": "[8]", "result": "4.2 ± 2.7", "unit": "pN"}, {"measurement": "microtubule bundling", "setting": "[9]", "result": "pronounced microtubule bundling"}, {"measurement": "accumulation in microtubule overlaps (in words)", "setting": "[10]; low density (5 nM)", "result": "preferentially binds to or accumulates in overlaps of taxol-stabilized microtubules"}, {"measurement": "accumulation in microtubule overlaps (in words)", "setting": "[10]; near a half-saturating concentration (25 nM)", "result": "this effect is lost"}, {"measurement": "effect on kinesin-1 dwell time (in words)", "setting": "[11]", "result": "does not significantly affect the motor’s average dwell time"}, {"measurement": "effect on kinesin-1 landing rate (in words)", "setting": "[11]", "result": "significantly decreases the landing rate of kinesin-1 in a concentration-dependent manner"}, {"measurement": "effect on kinesin-1 run length (in words)", "setting": "[11]", "result": "nor the average motor run length"}, {"measurement": "effect on kinesin-1 velocity (in words)", "setting": "[11]", "result": "slightly increased"}]}, {"substance": "starPEG-(DA7)4-TAMRA", "values": [{"measurement": "microtubule binding", "setting": "[1]; high nanomolar concentrations (i.e., >250 nM), charge-inverted control", "result": "does not show any microtubule binding"}, {"measurement": "effect on microtubule dynamics (in words)", "setting": "[5]; 50 nM", "result": "do not change microtubule dynamics compared with MOCK control"}, {"measurement": "microtubules nucleated de novo", "setting": "[6]", "result": "0.8 ± 1.0 MT per minute and field of view"}, {"measurement": "pulling events (in words)", "setting": "[7]", "result": "none"}, {"measurement": "pick-up of tubulin aggregates tracking depolymerizing plus ends", "setting": "[7]", "result": "not evident"}, {"measurement": "microtubule bundling", "setting": "[9]", "result": "not in the presence of 50 nM starPEG-(DA7)4-TAMRA"}]}, {"substance": "starPEG-(KA7)4-TAMRA (designed binder)", "values": [{"measurement": "Kd", "setting": "[12]", "result": 30, "unit": "nM"}, {"measurement": "concentration at which saturation is reached", "setting": "[12]", "result": 200, "unit": "nM"}]}]}
